Test results reported in ChEMBL document CHEMBL1932931, “Analogues of doxanthrine reveal differences between the dopamine D1 receptor binding properties of chromanoisoquinolines and hexahydrobenzo[a]phenanthridines” (Eur J Med Chem, 2012).

Tests used:
[1] = target: D(2) dopamine receptor (Homo sapiens, UniProt P14416); assay: Binding affinity to dopamine D2 receptor
[2] = Selectivity ratio of Ki for dopamine D1 receptor to Ki for dopamine D2 receptor
[3] = Displacement of [3H]SCH-23390 from dopamine D1-like receptor in porcine striatal homogenates after 30 mins by scintillation counting; type: tissue-based, Sus scrofa
Summary of the method: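 Fresh porcine striatum was homogenized in 20 mM Hepes/0.32 M sucrose (pH 7.4), and the P2 membrane pellet was washed in 50 mM Tris (pH 7.4) and stored at -80 °C. Incubation was 30 min at 37 °C, then filtration and scintillation counting. Values are means ± SEM of 4-11 independent experiments.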

[4] = Displacement of [3H]spiperone from dopamine D2-like receptor in porcine striatal homogenates after 30 mins by scintillation counting; type: tissue-based, Sus scrofa
[5] = species: Sus scrofa; assay: Selectivity ratio of Ki for dopamine D2-like receptor in porcine striatal homogenates to Ki for dopamine D1-like receptor in porcine striatal homogenates; type: tissue-based

D(2) dopamine receptor, sequence (P14416 whole entry): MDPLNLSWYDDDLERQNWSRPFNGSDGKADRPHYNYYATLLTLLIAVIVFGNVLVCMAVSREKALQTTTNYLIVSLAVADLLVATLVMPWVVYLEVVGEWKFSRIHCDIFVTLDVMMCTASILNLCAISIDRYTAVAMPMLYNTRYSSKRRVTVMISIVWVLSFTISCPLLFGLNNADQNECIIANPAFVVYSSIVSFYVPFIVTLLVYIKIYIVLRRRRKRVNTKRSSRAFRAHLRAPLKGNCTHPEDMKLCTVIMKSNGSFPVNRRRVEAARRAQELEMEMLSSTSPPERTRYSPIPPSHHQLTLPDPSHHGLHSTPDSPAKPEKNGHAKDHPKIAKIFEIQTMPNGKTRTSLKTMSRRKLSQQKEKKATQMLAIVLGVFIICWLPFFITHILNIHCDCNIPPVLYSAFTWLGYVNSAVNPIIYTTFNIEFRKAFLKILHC

With CCc1ccc2c(c1)[C@@H]1c3cc(O)c(O)cc3CC[C@H]1NC2 the Ki [1] was 420 nM and the Ratio Ki [2] was 14.5.
Molecule CN1CCc2cc(Cl)c(O)cc2[C@@H](c2ccccc2)C1 has a Ki [3] of 0.46 nM.
Cc1ccc2c(c1)[C@@H]1c3cc(O)c(O)cc3CC[C@H]1NC2 gave a Ratio Ki [2] of 34.7.
Molecule Cc1ccc2c(c1)[C@@H]1c3cc(O)c(O)cc3OC[C@H]1NC2 (racemic) has a Ki [3] of 150 nM, a Ki [4] of 6800 nM and a Ratio Ki [5] of 55.
With CCc1ccc2c(c1)[C@@H]1c3cc(O)c(O)cc3OC[C@H]1NC2 (racemic) the Ki [3] was 180 nM, the Ki [4] was 6400 nM and the Ratio Ki [5] was 49.
Oc1cc2c(cc1O)[C@H]1c3cc(F)ccc3CN[C@@H]1CO2 (racemic) showed a Ki [3] of 110 nM, a Ki [4] of 740 nM and a Ratio Ki [5] of 8.5.
In the case of Oc1cc2c(cc1O)[C@H]1c3cc(C(F)(F)F)ccc3CN[C@@H]1CO2 (racemic), the Ki [3] is reported as 570 nM, the Ki [4] is reported as 6900 nM and the Ratio Ki [5] is reported as 14.
With Oc1cc2c(cc1O)[C@H]1c3ccccc3CN[C@@H]1CS2 (racemic) the Ki [3] was 200 nM, the Ki [4] was 2500 nM and the Ratio Ki [5] was 15.
